Measured values from different studies.
Lines come from different studies, so protocols differ.
Target: Cytochrome P450 2D6 (CYP2D6, Homo sapiens, UniProt P10635)
Effect on: enzyme activity
Mode: inhibitor

C[C@@H](c1ccc2nccn2c1)n1nnc2ncc(-c3cnn(C)c3)nc21
IC50 (human; liver microsomes; pH 7.4): 24 µM

N#C[C@H](C[C@@H]1CCCNC1=O)NC(=O)[C@H](CC1CC1)NC(=O)c1cc2cccc(Cl)c2[nH]1
IC50 (human; liver microsomes): 50.7 µM

Cc1ccc2nc(-c3ccccc3)c(CNc3ccc(F)cc3)n2c1
IC50: 2.3 µM

CC1=CC(=O)C(C(C)C)=CC1=O
IC50 (fluorescence; pH 7.4): 282 µM

Cc1coc([C@H]2C[C@H]3[C@@H](CF)SC(N)=N[C@@]3(c3ccc(F)cc3F)CO2)n1
IC50 (human; liver microsomes; pH 7.4): > 30 µM

Nc1nc(N)c2nc(CNc3cccc4ccccc34)cnc2n1
IC50 (luciferase): 0.832 µM

COc1ccc2c(Cc3ccccc3F)c3[n+](cc2c1OC)CCc1cc2c(cc1-3)OCO2
IC50: 0.2 µM

Fc1ccc(Nc2c(-c3ccccn3)nc3ccc(C4CC4)cn23)cc1
IC50: 1.5 µM

C=CC(=O)Nc1cc(Nc2nccc(Nc3cc(Cl)c(F)cc3C(C)(C)O)n2)c(OC)cc1N1CC[C@@H](N(C)C)C1
IC50 (human; liver microsomes): 6.3 µM

Nc1nc(N)c2nc(C(=O)NCc3ccccc3)cnc2n1
IC50 (luciferase): 0.204 µM

COc1ccc2c(Cc3ccccc3F)c3n(c(=O)c2c1OC)CCc1cc2c(cc1-3)OCO2
IC50: > 10 µM

NS(=O)(=O)NCCNc1nonc1C(=NO)Nc1ccc(F)c(Br)c1
IC50 (fluorescence): > 10 µM
